Only some compounds are listed: those with a hit (about 1.8% of all), similar ones and a draw of the others.
CHRM5 PAM = potentiates acetylcholine response at human M5 receptor; P08912; 360,000 tested, 0.3% active; CHO-K1 hM5, Fluo-8 calcium, ACh EC20 PAM; 0% = ACh EC20, 100% = ACh EC100; activation, % at 3 µM;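 active = activation above the run cutoff, the mean activation of all test compounds plus 3 SD, cut at about 18% in these data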
Target sequence (P08912 whole entry, looked up): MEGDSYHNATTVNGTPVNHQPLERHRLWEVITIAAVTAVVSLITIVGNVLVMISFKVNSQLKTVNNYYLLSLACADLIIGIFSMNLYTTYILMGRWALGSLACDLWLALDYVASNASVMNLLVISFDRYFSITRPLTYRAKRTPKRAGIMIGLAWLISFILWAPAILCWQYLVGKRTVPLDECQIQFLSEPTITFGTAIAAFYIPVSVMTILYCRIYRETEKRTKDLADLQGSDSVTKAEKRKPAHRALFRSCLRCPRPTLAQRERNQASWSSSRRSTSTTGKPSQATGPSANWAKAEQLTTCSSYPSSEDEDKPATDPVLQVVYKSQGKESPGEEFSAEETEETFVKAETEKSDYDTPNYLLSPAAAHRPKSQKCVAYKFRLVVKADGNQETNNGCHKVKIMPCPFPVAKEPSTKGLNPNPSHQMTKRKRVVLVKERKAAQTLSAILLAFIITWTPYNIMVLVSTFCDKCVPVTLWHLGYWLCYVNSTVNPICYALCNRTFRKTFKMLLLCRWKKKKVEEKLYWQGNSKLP
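system = human M5 receptor in CHO-K1 cells | reagent = EC20 acetylcholine as agonist stimulus | compound dosing = single-point, 3 µM nominal | incubation = Fluo-8 loading 80 min at 37 °C plus 30 min room temperature | detection = Fluo-8 calcium dye fluorescence, kinetic read | benchmarks = low control EC20 acetylcholine (0%), high control EC100 acetylcholine (100%)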
M4 antag = antagonists of human muscarinic M4 receptor (CHRM4) | P08173 | CHO-hM4 cells, ACh EC80, Fluo-8 calcium fluorescence | inhibition, % at 3 µM | 360,000 tested, 0.73% active | AID 624125;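 active = inhibition above its plate's cutoff, the mean inhibition of sample wells plus 3 SD, cut at about 27% in these data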;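 also: 0% = acetylcholine EC80 with DMSO and 100% = DMSO without agonist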
CHRM5 antagonist = antagonists of human muscarinic M5 receptor (CHRM5) | P08912 | CHO-hM5 cells, Fluo-8 calcium fluorescence, ACh EC80 | inhibition, % at 3 µM | 360,000 tested, 0.59% active;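 active = inhibition above a per-plate cutoff, the mean of that plate's test compounds plus 3 SD, cut at about 27% in these data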;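 also: 0% = acetylcholine EC80 with DMSO and 100% = DMSO without agonist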
CHRM4 agonist = agonists of human muscarinic M4 receptor (CHRM4). CHO-K1 hM4/Gqi5, Fluo-8 calcium fluorescence; vehicle 0%, full acetylcholine response 100%. activation, % at 3 µM. 360,000 tested, 0.14% active;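 active = activation above the run mean over all test wells plus 3 SD, cut at about 32% in these data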;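 also: peak over basal fluorescence ratio per well then scaled between controls; 0% = DMSO wells and 100% = acetylcholine at EC100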
CHRM5 agonist = agonists of human muscarinic M5 receptor (CHRM5) | P08912 | CHO-K1 hM5 cells, Fluo-8 calcium fluorescence; 0% DMSO wells, 100% maximal acetylcholine response | activation, % at 3 µM | 360,000 tested, 0.19% active | AID 624037;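 active = activation above the run's mean over test compounds plus 3 SD, cut at about 23% in these data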;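 also: signal is peak over basal fluorescence ratio across the kinetic read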
CHRM4 PAM = CHRM4 positive allosteric modulation; P08173; CHO-K1 hM4/Gqi5, Fluo-8 calcium fluorescence, ACh EC20; 0% = ACh EC20, 100% = maximal ACh; activation, % at 3 µM; 360,000 tested, 0.4% active;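 active = activation above its plate's cutoff, the mean activation of sample wells plus 3 SD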
Starred values were filed as active, the others as inactive.

SMILES	CHRM5 PAM	M4 antag	CHRM5 antagonist	CHRM4 agonist	CHRM5 agonist	CHRM4 PAM
Cc1ccsc1CN(C)C(=O)C(NC(=O)c1cccc(S(=O)(=O)N2CCOCC2)c1)C(C)C (centres undefined)	-3.8	4.2	1.3	3.7	-0.6	-4.1
Cc1ccc(-c2nc3sc4c(c3c(=O)n2N)CC(C)(C)OC4)cc1	2.7	-1.0	-0.7	0.5	0.2	5.7
CCc1ccc(N/C(SCc2cccc(F)c2)=C(/C#N)C(=O)NCc2ccco2)cc1	-1.4	4.8	7.1	1.1	0.3	-6.3
O=C(N/C(=C/c1ccc(Cl)cc1)c1nc2ccccc2[nH]1)c1ccco1	-0.8	0.3	-5.1	3.4	3.3	-9.6
Cc1occc1C(=O)Nc1c(F)c(F)c(F)c(F)c1F	18.2*	7.6	-13.8	-0.1	-5.5	4.6
C#CCOCCOCCOCCNc1nc(N2CCN(C(=O)CCCCCCCCCCNC(=O)[C@H]([C@@H](C)CC)n3cc(CCCCN=C(N)N)nn3)CC2)nc(N2CCN(C(=O)CCCCCCCCCCNC(=O)[C@H](CO)n3cc(CCCCCN)nn3)CC2)n1	-10.4	34.1*	22.9	1.0	-6.9	-12.9
O=C(OCCN1CCCCC1)c1cccc(Cl)c1	2.6	-12.2	4.4	0.8	-17.8	2.0
CN1CCC(C2(O)c3ccccc3CCc3ccccc32)CC1	-17.7	51.7*	37.4*	1.0	-5.6	-37.0
CC1CCN(S(=O)(=O)c2ccc(C(=O)NNC(=O)C3CC3)cc2)CC1	2.6	-4.3	6.9	6.3	2.6	11.5
CCCCCCCCCCC[N+](C)(C)CC/C=C1/c2ccccc2Sc2ccc(Cl)cc21	-18.2	52.2*	82.2*	0.6	-8.0	-19.3
COc1ccc(CN(C)C(C)C(=O)Nc2ccc(S(=O)(=O)N3CCCCC3)cc2)c(OC)c1 (centres undefined)	-24.9	26.5*	4.3	5.2	-5.0	-12.0
CCc1c(O)nc(SCC(=O)Nc2ccc(Cl)cc2)n(-c2ccccc2)c1=O	4.1	-6.2	-2.3	0.2	2.5	16.5*
Cc1cc(C(=O)CSc2nc3ccc(Cl)cc3[nH]2)c(C)n1CC1CCCO1 (centres undefined)	-18.4	30.5*	18.8	12.2	4.3	-12.0
COc1cccc(OC(=O)c2cc3ccccc3oc2=O)c1	19.3*	-16.9	-7.2	1.4	-4.0	18.4*
COc1cc(-c2n[nH]c(=S)n2/N=C/c2cccn2C)cc(OC)c1OC	-18.4	6.7	17.1	51.4*	50.2*	-39.5
CN(C)S(=O)(=O)c1cccc(NC(=O)c2ccc(COc3ccccc3)cc2)c1	-21.9	21.7	26.9*	24.5	8.1	-18.2
COc1ccc(NS(=O)(=O)c2cc(NC(=O)c3ccco3)ccc2N2CCCCC2)cc1	-4.0	3.9	15.6	0.4	-3.7	4.5
CCSc1ccc2c(c1)N(CCCN1CCN(C)CC1)c1ccccc1S2	-16.4	13.0	15.0	12.8	1.4	-14.6
Nc1c(C(=O)CSc2n[nH]c(-c3ccccc3Br)n2)c(=O)[nH]c(=O)n1C1CC1	-0.8	0.1	-0.5	0.0	-0.4	1.2
COC(=O)C1CC(O)CN1C(=O)Nc1ccccc1 (centres undefined)	0.9	-19.4	-3.3	1.4	-4.4	2.2
CC(C)NC(=O)C1Cc2c(-c3ccc4c(c3)OCO4)ccnc2O1 (centres undefined)	3.7	8.0	-3.8	-0.1	0.1	-3.2
Cc1cc(Cl)ccc1OC(C)C(=O)Nc1ccc(C(=O)Nc2ccccc2C(=O)O)cc1 (centres undefined)	16.9	-10.5	-10.6	-2.0	1.8	23.4*
Cc1ccn2cc(CNS(=O)(=O)c3ccc4ccccc4c3)nc2c1	0.1	99.2*	0.8	-1.9	1.0	-16.9
CCn1c(COc2cccc(C)c2C)nnc1SCC(=O)N1CCN(c2ccc(OC)cc2)CC1	-3.9	-0.9	-0.2	2.8	1.4	-3.0
CS(=O)(=O)N(CC(=O)N1CCCCCC1)c1ccccc1	-0.4	10.2	7.9	0.6	-7.1	-3.2
SMILES	CHRM5 PAM	M4 antag	CHRM5 antagonist	CHRM4 agonist	CHRM5 agonist	CHRM4 PAM
CC(C)CNC(=O)NC(=O)COc1ncnc2sccc12	-4.0	11.9	5.6	1.1	1.9	28.2*
CCOc1cc(/C=C2\CCC/C(=C\c3cc(Cl)c(O)c(OCC)c3)C2=O)cc(Cl)c1O	-10.9	47.2*	22.3	3.3	-3.7	-22.9
COc1ccc(-c2nc(CS(=O)CC(=O)NCc3ccc(F)cc3)c(C)o2)cc1 (centres undefined)	-1.3	0.8	13.1	2.4	-2.9	2.0
CSc1nsc(SC)c1-c1ccc(Cl)cc1	0.0	-15.6	-2.1	-2.0	1.4	3.1
Cc1ccc(NC(=O)[C@H](C)NC(=O)C2CCN(C(=O)[C@@H](NC(=O)OC(C)(C)C)C(C)C)CC2)cc1	0.0	-1.4	-2.2	-1.2	-5.0	17.3*
CN(Cc1ccccc1)C(=O)CN1CCN(C(c2ccccc2)c2ccccc2)CC1	-33.7	50.0*	10.7	-0.4	-17.8	-26.9
CCN(CC)S(=O)(=O)c1ccc(N2CCOCC2)c(NC(=O)c2c3c(nc4ccccc24)CCC3)c1	-15.0	9.5	9.1	14.3	3.5	-23.3
O=C(Nc1nnc(-c2ccccc2Cl)o1)c1nc2ccccc2s1	-16.6	-5.8	7.2	110.7*	65.1*	-9.1
CC(=O)Nc1ccc(S(=O)(=O)NCCC(=O)NCCOc2ccccc2)cc1	-0.4	8.4	3.7	0.0	1.6	-2.5
CCCCC(=O)OCC(=O)C1(O)Cc2c(O)c3c(c(O)c2C(OC2CC(NC(=O)C(F)(F)F)C(O)C(C)O2)C1)C(=O)c1c(OC)cccc1C3=O (centres undefined)	-21.8	23.2	39.6*	13.5	33.4*	-4.7
C[C@H](CO)N1C[C@H](C)[C@@H](CN(C)Cc2ccncc2)Oc2c(NS(=O)(=O)c3cn(C)cn3)cccc2C1=O	-4.0	1.2	10.3	0.9	1.6	0.5
O=C(CN1C(=O)NC2(CCSC2)C1=O)NCc1ccccc1 (centres undefined)	4.6	-8.8	6.9	2.6	-0.7	17.8*
Cc1cccc(C)c1NC(=O)C1CCCN(CCCc2ccccc2)C1 (centres undefined)	-34.1	83.2*	22.5	1.7	-10.5	-24.7
O=C(CCl)N(c1ccccc1)c1c[nH]c2ccccc12	-3.5	0.1	-2.1	1.8	-4.6	1.9
C[C@H](NC(=O)c1ncn(C)c1C(=O)N[C@@H](C)c1ccccc1)c1ccccc1	10.6	-2.0	11.6	4.1	3.5	-4.3
COC(=O)c1ccc2c(c1)C(C)(C)C(/C=C/c1ccccc1O)=[N+]2C	9.3	2.3	3.8	6.9	23.5*	-10.3

Source: PubChem BioAssay (The Scripps Research Institute Molecular Screening Center)
